Series [1] addresses Xanthine dehydrogenase/oxidase (Homo sapiens, UniProt P47989). Put plainly: Inhibition of xanthine oxidase using hypoxanthine as substrate by UV-Vis spectrophotometry. A digest of the protocol: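 Control with xanthine oxidase and hypoxanthine: uric acid formation followed spectrophotometrically, with and without test compound.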
A short description of series [2]: Inhibition of Leishmania donovani recombinant nucleoside hydrolase expressed in Escherichia coli DH5alpha coexpressing MBP using inosine as substrate by xanthine oxidase-coupled assay. A digest of the protocol:
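MBP-fused enzyme (13 nM) with 0.3 mM inosine and xanthine oxidase (60 milliunits/mL) in 20 mM phosphate pH 8.0. Uric acid formation read at 293 nm, with at least six inhibitor concentrations. IC50 from nonlinear dose-response fit of % inhibition. Ki from five or six inhibitor concentrations at a substrate level near KM, converted with the Cheng–Prusoff equation.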

Series [3] concerns Leishmania donovani. Kind of series: Competitive inhibition of Leishmania donovani recombinant nucleoside hydrolase expressed in Escherichia coli DH5alpha coexpressing MBP using inosine as substrate by Lineweaver-Burk plot analysis.
In series [4] the test system is Leishmania donovani. Put plainly: Ratio of inosine Km to compound Ki for Leishmania donovani recombinant nucleoside hydrolase.
The subject of series [5] is Leishmania donovani. Put plainly: Activity of Leishmania donovani recombinant nucleoside hydrolase expressed in Escherichia coli DH5alpha coexpressing MBP. The procedure, abridged:
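LdNH fused to MBP, expressed from pMAL-c2-NH36 in E. coli DH5α (IPTG 0.3 mM, 2 h) and amylose-purified. Inosine hydrolysis coupled to excess xanthine oxidase (60 milliunits/mL) converting hypoxanthine to uric acid, read at 293 nm. 13 nM enzyme, inosine 0.3–3.0 KM, 20 mM phosphate pH 8.0, room temperature, triplicate. KM and Vmax from nonlinear Michaelis–Menten fit of initial velocities.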

The source made the active and inactive calls. No cut-off for these calls is given here.

Xanthine dehydrogenase/oxidase, sequence (P47989 whole entry): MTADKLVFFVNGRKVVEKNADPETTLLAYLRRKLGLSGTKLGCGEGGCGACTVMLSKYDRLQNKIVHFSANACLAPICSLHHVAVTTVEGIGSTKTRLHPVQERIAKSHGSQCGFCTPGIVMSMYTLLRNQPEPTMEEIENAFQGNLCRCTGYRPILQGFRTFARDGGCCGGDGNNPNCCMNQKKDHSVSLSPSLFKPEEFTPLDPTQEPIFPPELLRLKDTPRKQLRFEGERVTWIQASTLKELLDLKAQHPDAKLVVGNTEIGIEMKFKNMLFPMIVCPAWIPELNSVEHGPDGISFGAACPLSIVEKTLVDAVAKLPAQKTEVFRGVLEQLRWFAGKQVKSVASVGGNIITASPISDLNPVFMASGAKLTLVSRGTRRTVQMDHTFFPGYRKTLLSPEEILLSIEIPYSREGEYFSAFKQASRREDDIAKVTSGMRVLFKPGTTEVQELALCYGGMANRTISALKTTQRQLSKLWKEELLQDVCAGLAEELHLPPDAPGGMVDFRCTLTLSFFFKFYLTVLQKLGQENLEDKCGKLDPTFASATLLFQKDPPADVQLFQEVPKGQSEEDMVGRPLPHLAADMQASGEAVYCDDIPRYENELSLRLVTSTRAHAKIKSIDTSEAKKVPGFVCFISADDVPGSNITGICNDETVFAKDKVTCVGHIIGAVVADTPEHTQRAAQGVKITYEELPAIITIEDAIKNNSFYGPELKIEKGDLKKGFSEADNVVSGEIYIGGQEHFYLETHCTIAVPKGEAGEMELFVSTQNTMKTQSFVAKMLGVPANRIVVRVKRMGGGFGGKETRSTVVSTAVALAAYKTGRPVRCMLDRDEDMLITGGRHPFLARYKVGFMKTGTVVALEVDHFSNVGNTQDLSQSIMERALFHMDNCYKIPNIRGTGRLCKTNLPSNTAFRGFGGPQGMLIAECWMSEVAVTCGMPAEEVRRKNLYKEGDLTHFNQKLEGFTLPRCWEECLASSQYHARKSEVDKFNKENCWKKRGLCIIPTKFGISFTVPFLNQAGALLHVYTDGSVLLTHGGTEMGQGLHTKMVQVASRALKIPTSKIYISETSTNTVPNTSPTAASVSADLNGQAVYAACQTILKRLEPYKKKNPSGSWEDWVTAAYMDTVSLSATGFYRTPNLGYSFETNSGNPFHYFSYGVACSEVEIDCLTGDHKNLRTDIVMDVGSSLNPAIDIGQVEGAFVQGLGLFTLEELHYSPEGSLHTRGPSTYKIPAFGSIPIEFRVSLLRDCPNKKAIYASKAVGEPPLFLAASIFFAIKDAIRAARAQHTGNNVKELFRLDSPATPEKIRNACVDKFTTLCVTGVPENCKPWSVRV

Broadly, the IC50 is the concentration at which inhibition is half-maximal. As a reminder, the Ki is a dissociation constant, usually derived from enzyme kinetics or from competition with a known ligand. Take `O=C(O)c1cn([C@@H]2O[C@H](CO)[C@@H](O)[C@H]2O)c2ccc(Cl)cc2c1=O`: the “inhibition (INH)” value in series [1] is recorded as “Not Active”. In series [2], the IC50 stood at 2.66 µM and the Ki was found to be 1.6 µM. The inhibition entry in the series with Leishmania donovani [3] was “Active”. Moreover, in the series on Leishmania donovani [4], the Ratio is 270.

Consider `O=C(O)c1cn([C@@H]2O[C@H](CO)[C@@H](O)[C@H]2O)c2ccc(F)cc2c1=O`, for which the “inhibition (INH)” value in series [1] is listed as “Not Active”. Further, in series [2], the IC50 is 28.9 µM and the Ki is 17 µM. In addition, the inhibition entry in the series with Leishmania donovani [3] is “Active”. Moreover, the Ratio in the series on Leishmania donovani [4] turned out to be 26.

The term Km denotes the concentration of substrate that gives half-maximal velocity. Regarding `O=c1[nH]cnc2c1ncn2[C@@H]1O[C@H](CO)[C@@H](O)[C@H]1O`, the Km in the series on Leishmania donovani [5] worked out at 434 µM.
